Reference: ChEMBL document CHEMBL1143734, “Design, synthesis, binding, and molecular modeling studies of new potent ligands of cannabinoid receptors” (Bioorg Med Chem, 2007)

How the values were obtained:
Cannabinoid receptor 2 = Cannabinoid receptor 2 (Homo sapiens, UniProt P34972); test: Displacement of [3H]CP-55940 from human CB2 receptor expressed in HEK cells; format: cell-based, HEK293
Method in brief: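 Preliminary screen at 5, 10 and 25 µM, then a complete displacement curve if binding fell by >50% at 10 µM. IC50 converted to Ki using Cheng–Prusoff. Mean of 3 separate experiments.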

[1] = target: Cannabinoid receptor (Homo sapiens) (UniProt P34972+P21554); test: Selectivity for human CB1 receptor over human CB2 receptor; format: protein assay
Cannabinoid receptor 1 [2] = target: T1, Cannabinoid receptor 1 (Homo sapiens, UniProt P21554); test: (§1) Displacement of [3H]CP-55940 from human CB1 receptor expressed in HEK cells; format: cell-based, HEK293
[3] = target: T2, Fatty-acid amide hydrolase 1 (Rattus norvegicus, UniProt P97612); test: Inhibition of rat brain FAAH assessed as inhibition of [14C]anandamide hydrolysis
T2 sequence (P97612 whole entry): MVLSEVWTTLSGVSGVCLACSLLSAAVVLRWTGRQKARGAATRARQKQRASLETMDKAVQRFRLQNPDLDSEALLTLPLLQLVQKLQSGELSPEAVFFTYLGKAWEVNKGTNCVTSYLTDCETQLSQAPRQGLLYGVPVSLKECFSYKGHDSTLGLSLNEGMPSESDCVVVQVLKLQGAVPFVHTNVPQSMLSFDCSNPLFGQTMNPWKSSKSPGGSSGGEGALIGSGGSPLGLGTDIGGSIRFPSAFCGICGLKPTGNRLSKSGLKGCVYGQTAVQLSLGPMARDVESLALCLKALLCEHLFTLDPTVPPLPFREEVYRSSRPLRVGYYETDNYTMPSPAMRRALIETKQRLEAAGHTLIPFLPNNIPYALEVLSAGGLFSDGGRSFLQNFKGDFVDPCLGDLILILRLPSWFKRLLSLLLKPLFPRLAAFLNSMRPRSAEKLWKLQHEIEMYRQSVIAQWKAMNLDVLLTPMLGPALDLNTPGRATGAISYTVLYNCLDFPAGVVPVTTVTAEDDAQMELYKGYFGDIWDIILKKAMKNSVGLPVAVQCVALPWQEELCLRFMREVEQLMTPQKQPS
Method in brief: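 Rat brain membranes incubated with [14C]anandamide (6 µM) and increasing compound concentrations in 50 mM Tris–HCl, pH 9, for 30 min at 37 °C. Mixture extracted with 2 volumes CHCl3/CH3OH (2:1). [14C]ethanolamine in the aqueous phase counted by scintillation. IC50 is the mean of n = 3 experiments.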

Cannabinoid receptor 1 [4] = target: T1, Cannabinoid receptor 1; test: as §1; format: cell-based, HEK293; remark: listed apart in the source
Method in brief: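 Membranes from HEK cells transfected with human CB1. Screen at 5, 10 and 25 µM, then full dose–response for compounds displacing >50% at 10 µM. […] Ki derived from IC50 by Cheng–Prusoff. Means of n = 3 separate experiments.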

T1 sequence (P21554 whole entry): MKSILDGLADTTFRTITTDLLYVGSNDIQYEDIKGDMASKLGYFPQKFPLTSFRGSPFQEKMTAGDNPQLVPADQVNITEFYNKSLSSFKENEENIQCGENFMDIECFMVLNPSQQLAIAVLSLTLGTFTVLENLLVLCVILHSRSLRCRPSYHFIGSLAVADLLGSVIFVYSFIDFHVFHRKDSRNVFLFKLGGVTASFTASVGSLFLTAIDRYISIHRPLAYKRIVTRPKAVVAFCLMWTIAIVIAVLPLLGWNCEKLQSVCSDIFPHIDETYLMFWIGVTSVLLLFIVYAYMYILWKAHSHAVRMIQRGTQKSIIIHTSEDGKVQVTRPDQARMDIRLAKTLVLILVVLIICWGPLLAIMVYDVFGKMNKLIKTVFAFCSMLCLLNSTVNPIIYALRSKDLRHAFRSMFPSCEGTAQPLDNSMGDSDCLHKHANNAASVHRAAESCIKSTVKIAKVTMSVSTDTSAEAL
Chain of Cannabinoid receptor (Homo sapiens) (P21554 whole entry, looked up): as the sequence (P21554 whole entry) above
Chain of Cannabinoid receptor (Homo sapiens) (P34972 whole entry, looked up): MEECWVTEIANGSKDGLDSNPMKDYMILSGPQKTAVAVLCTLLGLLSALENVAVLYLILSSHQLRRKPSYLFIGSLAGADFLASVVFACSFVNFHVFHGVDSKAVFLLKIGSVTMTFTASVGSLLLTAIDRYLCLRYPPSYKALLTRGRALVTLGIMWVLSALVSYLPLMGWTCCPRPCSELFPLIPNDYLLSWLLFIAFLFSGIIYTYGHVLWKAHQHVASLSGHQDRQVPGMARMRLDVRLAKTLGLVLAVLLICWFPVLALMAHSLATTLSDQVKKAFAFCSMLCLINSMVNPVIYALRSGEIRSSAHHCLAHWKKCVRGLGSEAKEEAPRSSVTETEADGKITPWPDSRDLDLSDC
Chain of Cannabinoid receptor 2 (P34972 whole entry): as the sequence (P34972 whole entry, looked up) above

**Q.** CCCCCCc1c(O)cccc1OCCCCCCCC(=O)NCCO was tested. Which Ki (Cannabinoid receptor 2) did it give?
**A.** The Ki was 3940 nM.

**Q.** And the Ratio Ki [1]?
**A.** The Ratio Ki was 0.07.

**Q.** And the Ki (Cannabinoid receptor 1 [2])?
**A.** The Ki was 260 nM.

**Q.** And the IC50 [3]?
**A.** The IC50 was 25000 nM.

**Q.** With CCCCCc1cc(O)cc(OCCCCCCCCCCC(=O)NCC2CC2)c1 as the compound, how does the Ki (Cannabinoid receptor 2) read?
**A.** The Ki was 80 nM.

**Q.** What about the Ratio Ki [1] of the same compound?
**A.** Its Ratio Ki is 6.4.

**Q.** And the Ki (Cannabinoid receptor 1 [2])?
**A.** Its Ki is 510 nM.

**Q.** And the IC50 [3]?
**A.** The IC50 was > 50000 nM.

**Q.** CCCCCCc1c(O)cccc1OCCCCCCCC(=O)NC1CC1 was tested. Which Ki (Cannabinoid receptor 2) did it give?
**A.** Its Ki is 1800 nM.

**Q.** What about the Ratio Ki [1] of the same compound?
**A.** The Ratio Ki was 0.17.

**Q.** And the Ki (Cannabinoid receptor 1 [2])?
**A.** Its Ki is 310 nM.

**Q.** And the IC50 [3]?
**A.** The IC50 was 50000 nM.

**Q.** Which Ki (Cannabinoid receptor 2) does the source give for CCCCCc1cc(O)cc(OCCCCCCCCCCCC(=O)NCCO)c1 here?
**A.** Its Ki is 39 nM.

**Q.** What about the Ratio Ki [1] of the same compound?
**A.** Its Ratio Ki is 1.5.

**Q.** And the Ki (Cannabinoid receptor 1 [2])?
**A.** Its Ki is 60 nM.

**Q.** And the IC50 [3]?
**A.** Its IC50 is > 50000 nM.

**Q.** Which results are given for CCCCCCc1ccc(OCCCCCCCCCCC(=O)NCC2CC2)cc1O?
**A.** Ki (Cannabinoid receptor 2): 2900 nM; IC50 [3]: > 50000 nM; IC50 (Cannabinoid receptor 1 [4]): > 10000 nM

**Q.** Which results are given for CCCCCCc1ccc(OCCCCCCCCCCC(=O)NCCc2ccc(O)c(O)c2)cc1O?
**A.** IC50 (Cannabinoid receptor 2): > 10000 nM; IC50 (Cannabinoid receptor 1 [4]): > 10000 nM

**Q.** What does the source list for CCCCCCc1ccc(OCCCCCCCC(=O)NC2CC2)cc1O?
**A.** Ki (Cannabinoid receptor 2): 280 nM; Ratio Ki [1]: 0.2; Ki (Cannabinoid receptor 1 [2]): 56 nM; IC50 [3]: > 50000 nM

**Q.** What does the source list for CCCCCCc1ccc(OCCCCCCCCCCCC(=O)NC2CC2)cc1O?
**A.** Ki (Cannabinoid receptor 2): 3940 nM; IC50 [3]: > 50000 nM; IC50 (Cannabinoid receptor 1 [4]): > 10000 nM

**Q.** What does the source list for CCCCCCc1ccc(OCCCCCCCCCCCC(=O)NCCO)cc1O?
**A.** IC50 (Cannabinoid receptor 2): > 10000 nM; IC50 [3]: 10000 nM; IC50 (Cannabinoid receptor 1 [4]): > 10000 nM

**Q.** Which Ki (Cannabinoid receptor 2) does the source give for CCCCCc1cc(O)cc(OCCCCCCCC(=O)NC2CC2)c1 here?
**A.** The Ki was 39 nM.

**Q.** What about the Ratio Ki [1] of the same compound?
**A.** Its Ratio Ki is 0.33.

**Q.** And the Ki (Cannabinoid receptor 1 [2])?
**A.** Its Ki is 16 nM.

**Q.** What about the IC50 [3] of the same compound?
**A.** Its IC50 is > 50000 nM.

**Q.** With CCCCCc1cc(O)cc(OCCCCCCCC(=O)NCCO)c1 as the compound, how does the Ki (Cannabinoid receptor 2) read?
**A.** Its Ki is 390 nM.

**Q.** What about the Ki (Cannabinoid receptor 1 [2]) of the same compound?
**A.** Its Ki is 130 nM.

**Q.** And the IC50 [3]?
**A.** The IC50 was > 50000 nM.

**Q.** How did the IC50 (Cannabinoid receptor 2) turn out when CCCCCc1cc(O)cc(OCCCCCCCCCCC(=O)NCCc2ccc(O)c(O)c2)c1 was run?
**A.** Its IC50 is > 10000 nM.

**Q.** What about the Ki (Cannabinoid receptor 1 [2]) of the same compound?
**A.** The Ki was 560 nM.

**Q.** Which Ki (Cannabinoid receptor 2) does the source give for CCCCCc1cc(O)cc(OCCCCCCCCCCCC(=O)NC2CC2)c1 here?
**A.** Its Ki is 310 nM.

**Q.** And the Ratio Ki [1]?
**A.** The Ratio Ki was 2.4.

**Q.** What about the Ki (Cannabinoid receptor 1 [2]) of the same compound?
**A.** Its Ki is 750 nM.

**Q.** And the IC50 [3]?
**A.** Its IC50 is 50000 nM.

**Q.** For CCCCCCc1c(O)cccc1OCCCCCCCCCCC(=O)NCc1ccc(OC)c(O)c1, which Ki (Cannabinoid receptor 2) is on record?
**A.** The Ki was 2100 nM.

**Q.** And the Ki (Cannabinoid receptor 1 [2])?
**A.** Its Ki is 2820 nM.

**Q.** And the IC50 [3]?
**A.** The IC50 was 50000 nM.

**Q.** What does the source list for CCCCCCc1ccc(OCCCCCCCC(=O)NCCO)cc1O?
**A.** Ki (Cannabinoid receptor 2): 2400 nM; Ratio Ki [1]: 0.08; Ki (Cannabinoid receptor 1 [2]): 190 nM; IC50 [3]: 50000 nM

**Q.** Which Ki (Cannabinoid receptor 2) does the source give for CCCCCc1cc(O)cc(OCCCCCCCCCCC(=O)NCc2ccc(OC)c(O)c2)c1 here?
**A.** Its Ki is 1650 nM.

**Q.** What about the Ratio Ki [1] of the same compound?
**A.** The Ratio Ki was 1.3.

**Q.** And the Ki (Cannabinoid receptor 1 [2])?
**A.** Its Ki is 2100 nM.

**Q.** What about the IC50 [3] of the same compound?
**A.** Its IC50 is 10000 nM.

**Q.** Which IC50 (Cannabinoid receptor 2) does the source give for CCCCCCc1ccc(OCCCCCCCCCCC(=O)NCc2ccc(OC)c(O)c2)cc1O here?
**A.** The IC50 was > 10000 nM.

**Q.** And the Ratio Ki [1]?
**A.** The Ratio Ki was 1.3.

**Q.** What about the IC50 [3] of the same compound?
**A.** Its IC50 is > 50000 nM.

**Q.** What about the IC50 (Cannabinoid receptor 1 [4]) of the same compound?
**A.** The IC50 was > 10000 nM.
